The record followed here is ChEMBL document CHEMBL1156534, “Hemopressin is an inverse agonist of CB1 cannabinoid receptors” (Proc Natl Acad Sci U S A, 2007).

Calls of active or inactive are those of the source.

In test [1] the target is Mu-type opioid receptor (Homo sapiens) (UniProt P35372). Nature of the test: Antagonist activity at mu opioid receptor expressed in SKNSH cells at 100 nM by ELISA relative to control. Format: functional, cell-based. Set-up: scale not given: the % may be the effect or the level left. On the technique in general: ELISA stands for enzyme-linked immunosorbent assay.
For test [2], the target named is T1, Type-1 angiotensin II receptor (Homo sapiens) (UniProt P30556).
T1 sequence (whole entry): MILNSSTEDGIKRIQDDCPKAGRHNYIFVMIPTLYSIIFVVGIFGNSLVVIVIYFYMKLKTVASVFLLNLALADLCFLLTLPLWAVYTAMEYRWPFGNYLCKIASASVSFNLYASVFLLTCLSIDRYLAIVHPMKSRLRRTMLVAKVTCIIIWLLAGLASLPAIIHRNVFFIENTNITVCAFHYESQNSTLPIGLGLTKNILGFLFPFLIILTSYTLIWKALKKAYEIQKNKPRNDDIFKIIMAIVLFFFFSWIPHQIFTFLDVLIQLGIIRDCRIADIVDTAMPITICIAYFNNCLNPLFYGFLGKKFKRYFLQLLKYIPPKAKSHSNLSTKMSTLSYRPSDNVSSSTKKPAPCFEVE
The test is described as follows: Antagonist activity at AT1 angiotensin receptor expressed in HEK293 cells assessed as blockade of angiotensin 2-mediated decrease in secreted alkaline phosphatase activity at 1 uM after 6 hrs relative to control. Format: functional, cell-based. The essentials: (§1)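 HEK-293 cells transiently co-transfected with pCRE-SeAP and a Flag-tagged receptor, 30,000 cells/well on poly-L-lysine. They were serum-starved 16–18 h, then exposed 6 h in serum-free medium to 10 μM forskolin (omitted for β2) plus the receptor agonist (100 nM), with or without peptide (1 μM). Heat-treated supernatant SeAP was read by CSPD chemiluminescence. Mean ± SEM, n = 6.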

Test [3] deals with Rattus norvegicus. The test is described as follows: Antihyperalgesic effects in Wistar rat assessed as reduction of carrageenan-induced paw pressure at 100 ug/kg, po after 3 hrs. The format is functional, organism-based. A digest of the protocol:
(§2)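 Male Wistar rats (200 g) received carrageenan 200 μg/paw intraplantar in saline into the right hind paw. Peptide was given at the same time: intraplantar 10 μg/paw, intrathecal 0.5 or 5 μg/kg, or oral 50 or 100 μg/kg; saline-treated rats served as controls. Paw-pressure withdrawal threshold (force ramp 16 g/s) was read at 0 and 3 h. n = 6–8.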
A general note: In the carrageenan paw model, swelling and tenderness develop within hours.

For test [4], the target named is T2, Cannabinoid receptor 2 (Rattus norvegicus) (UniProt Q9QZN9).
T2 sequence (whole entry): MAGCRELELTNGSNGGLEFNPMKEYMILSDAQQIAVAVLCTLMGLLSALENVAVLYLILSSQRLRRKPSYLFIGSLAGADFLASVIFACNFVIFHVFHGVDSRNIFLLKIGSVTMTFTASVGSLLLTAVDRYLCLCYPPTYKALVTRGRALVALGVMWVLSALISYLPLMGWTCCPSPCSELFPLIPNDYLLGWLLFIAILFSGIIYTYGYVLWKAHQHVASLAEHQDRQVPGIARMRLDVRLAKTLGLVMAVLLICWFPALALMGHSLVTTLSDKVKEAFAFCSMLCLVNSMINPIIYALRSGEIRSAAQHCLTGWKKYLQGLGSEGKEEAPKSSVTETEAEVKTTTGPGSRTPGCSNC
The test is described as follows: Antagonist activity at Long-Evans rat spleen CB2 receptor assessed as blockade of Hu210-mediated decrease in adenylate cyclase activity. Format: functional, tissue-based. The essentials: (§3)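 Membranes (10 μg) came from striatum (CB1) or spleen (CB2). They were tested in GTPγS-binding or adenylyl cyclase assays with Hu-210 and test ligand (0–1 μM), or with Hu-210 curves with or without 10 μM peptide; a 1 μM single-point combination was also used. Mean ± SE of triplicates.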

The target of test [5] is Cannabinoid receptor 1 (Homo sapiens) (UniProt P21554). The test is described as follows: Antagonist activity at flag tagged recombinant CB1 receptor expressed in HEK293 cells assessed as blockade of Hu210-induced increase in phospho ERK1/2 level. The format is functional, cell-based. A digest of the protocol:
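HEK-293 cells expressing Flag-tagged CB1 (2 × 10⁶ cells/well) were stimulated for 5 min with 100 nM Hu-210, with or without 10 μM antagonist. Phospho-ERK1/2 was quantified relative to untreated cells (100%). Mean ± SE of triplicate experiments.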

Test [6] relates to Rattus norvegicus. Nature of the test: Antihyperalgesic effects in Wistar rat assessed as reduction of carrageenan-induced paw pressure at 50 ug/kg, po after 3 hrs. Format: functional, organism-based. The essentials: as §2
Test [7] addresses T1, Type-1 angiotensin II receptor (Homo sapiens). Nature of the test: Antagonist activity at AT1 angiotensin receptor expressed in HEK293 cells assessed as blockade of secreted alkaline phosphatase activity at 1 uM after 6 hrs relative to control. The format is functional, cell-based. The essentials: as §1
Test [8] addresses Cannabinoid receptor 1 (Rattus norvegicus) (UniProt P20272). The test is described as follows: Antagonist activity at Long-Evans rat striatal membrane CB1 receptor assessed as blockade of Hu210-induced increase in GTPgammaS binding. Format: functional. A digest of the protocol:
as §3
A general note: Binding of GTPγS marks nucleotide exchange on a G protein.

Test [9] deals with Cannabinoid receptor 1 (Homo sapiens) (UniProt P21554). The test is described as follows: Antagonist activity at CB1 receptor expressed in SKNSH cells assessed as blockade of Hu210-induced increase in antibody recognition at 100 nM by ELISA relative to control. The format is functional, cell-based. Set-up: scale not given: the % may be the effect or the level left.
In test [10] the target is T3, Alpha-2A adrenergic receptor (Homo sapiens) (UniProt P08913).
T3 sequence (whole entry): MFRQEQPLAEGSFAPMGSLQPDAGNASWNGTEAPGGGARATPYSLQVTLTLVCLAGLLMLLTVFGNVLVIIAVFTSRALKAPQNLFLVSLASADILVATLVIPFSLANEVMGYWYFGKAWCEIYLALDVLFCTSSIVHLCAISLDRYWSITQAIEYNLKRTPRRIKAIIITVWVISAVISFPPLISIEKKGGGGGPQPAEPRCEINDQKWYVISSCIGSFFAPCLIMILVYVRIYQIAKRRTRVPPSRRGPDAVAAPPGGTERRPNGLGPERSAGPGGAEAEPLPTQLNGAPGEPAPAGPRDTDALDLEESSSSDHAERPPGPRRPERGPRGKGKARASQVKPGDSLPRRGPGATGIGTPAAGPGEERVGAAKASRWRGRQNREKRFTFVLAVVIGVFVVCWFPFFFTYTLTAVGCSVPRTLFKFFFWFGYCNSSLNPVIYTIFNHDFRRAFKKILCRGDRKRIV
Nature of the test: Antagonist activity at alpha2A adrenergic receptor expressed in SKNSH cells at 100 nM by ELISA relative to control. The format is functional, cell-based. On the set-up: scale not given: the % may be the effect or the level left.

The target in test [11] is T3, Alpha-2A adrenergic receptor (Homo sapiens). The test is described as follows: Antagonist activity at alpha2A adrenergic receptor expressed in SKNSH cells assessed as blockade of clonidine-induced increase in antibody recognition at 100 nM by ELISA relative to control. Format: functional, cell-based. On the set-up: scale not given: the % may be the effect or the level left.

Test [12] deals with Delta-type opioid receptor (Homo sapiens) (UniProt P41143). Nature of the test: Antagonist activity at delta opioid receptor expressed in HEK293 cells assessed as blockade of deltorphin 2-mediated decrease in secreted alkaline phosphatase activity at 1 uM after 6 hrs relative to control. The format is functional, cell-based. A digest of the protocol:
as §1

Chain of Cannabinoid receptor 1 (Homo sapiens) (P21554 whole entry): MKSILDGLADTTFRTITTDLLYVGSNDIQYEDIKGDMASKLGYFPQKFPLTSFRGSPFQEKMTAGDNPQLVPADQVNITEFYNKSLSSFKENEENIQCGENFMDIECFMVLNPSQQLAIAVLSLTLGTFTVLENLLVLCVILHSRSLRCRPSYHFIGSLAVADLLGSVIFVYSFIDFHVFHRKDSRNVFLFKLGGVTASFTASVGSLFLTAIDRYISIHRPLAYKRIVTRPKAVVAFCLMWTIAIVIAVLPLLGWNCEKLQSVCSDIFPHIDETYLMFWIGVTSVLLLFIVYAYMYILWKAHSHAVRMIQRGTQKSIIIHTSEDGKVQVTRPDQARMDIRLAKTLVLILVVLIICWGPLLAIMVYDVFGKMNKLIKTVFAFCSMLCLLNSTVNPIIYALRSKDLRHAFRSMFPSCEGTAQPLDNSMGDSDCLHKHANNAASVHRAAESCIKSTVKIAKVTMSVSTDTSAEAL
Chain of Mu-type opioid receptor (Homo sapiens) (P35372 whole entry): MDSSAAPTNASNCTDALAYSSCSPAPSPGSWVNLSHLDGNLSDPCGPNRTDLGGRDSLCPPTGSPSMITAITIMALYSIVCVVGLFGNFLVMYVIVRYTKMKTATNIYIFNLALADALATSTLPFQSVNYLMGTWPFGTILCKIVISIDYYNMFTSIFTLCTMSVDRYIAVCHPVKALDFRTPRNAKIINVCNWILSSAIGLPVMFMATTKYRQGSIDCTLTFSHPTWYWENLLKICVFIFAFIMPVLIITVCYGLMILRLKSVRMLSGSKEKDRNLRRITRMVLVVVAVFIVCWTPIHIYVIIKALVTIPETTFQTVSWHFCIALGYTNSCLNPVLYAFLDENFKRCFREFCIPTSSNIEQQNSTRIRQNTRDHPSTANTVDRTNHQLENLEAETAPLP
Chain of Delta-type opioid receptor (Homo sapiens) (P41143 whole entry): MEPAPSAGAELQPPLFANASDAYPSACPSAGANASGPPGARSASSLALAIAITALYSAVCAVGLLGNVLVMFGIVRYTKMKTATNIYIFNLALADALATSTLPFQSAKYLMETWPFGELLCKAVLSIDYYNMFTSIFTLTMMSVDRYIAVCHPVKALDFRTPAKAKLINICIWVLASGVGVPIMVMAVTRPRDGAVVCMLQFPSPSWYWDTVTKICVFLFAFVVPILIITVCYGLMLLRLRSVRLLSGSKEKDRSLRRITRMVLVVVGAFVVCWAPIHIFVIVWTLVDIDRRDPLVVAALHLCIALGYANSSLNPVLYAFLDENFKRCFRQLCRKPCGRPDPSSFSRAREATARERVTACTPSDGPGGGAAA
Chain of Cannabinoid receptor 1 (Rattus norvegicus) (P20272 whole entry): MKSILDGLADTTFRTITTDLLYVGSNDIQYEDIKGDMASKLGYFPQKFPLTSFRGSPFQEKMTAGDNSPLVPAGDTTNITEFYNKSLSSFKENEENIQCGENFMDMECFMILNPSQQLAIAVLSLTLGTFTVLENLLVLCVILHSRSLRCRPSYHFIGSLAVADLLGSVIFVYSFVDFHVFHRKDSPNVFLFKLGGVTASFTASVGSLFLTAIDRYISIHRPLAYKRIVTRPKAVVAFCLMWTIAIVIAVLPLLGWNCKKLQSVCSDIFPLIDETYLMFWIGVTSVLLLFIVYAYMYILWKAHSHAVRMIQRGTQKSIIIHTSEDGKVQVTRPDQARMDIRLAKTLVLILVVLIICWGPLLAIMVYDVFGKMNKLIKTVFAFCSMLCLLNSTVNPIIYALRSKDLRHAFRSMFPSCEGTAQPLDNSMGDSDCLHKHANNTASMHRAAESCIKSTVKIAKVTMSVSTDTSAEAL

On to `CC(C)C[C@H](NC(=O)[C@H](Cc1ccccc1)NC(=O)[C@H](CCCCN)NC(=O)[C@H](Cc1ccccc1)NC(=O)[C@H](CC(N)=O)NC(=O)[C@@H](NC(=O)[C@@H]1CCCN1)C(C)C)C(=O)N[C@@H](CO)C(=O)N[C@@H](Cc1cnc[nH]1)C(=O)O` [HEMOPRESSIN], for which the Activity in test [1] is 106%; in test [2], 1.02; in [7], 0.98; in test [9] it was 102%; in test [10] it was 103%; in [11], 130%. Also, the Activity in test [12] turned out to be 0.59. The result in test [3], in test [5], in [6] and in test [8] was Active. Further, the outcome in [4] was inactive.
